ChEMBL document CHEMBL1806372, “Cytotoxic ring A-modified steroid analogues derived from Grundmann's ketone” (Eur J Med Chem, 2011)

How the values were obtained:
NCI-H460 [1] = assay: Cytotoxicity against human NCI-H460 cells after 48 hrs by sulforhodamine B assay; format: functional; conditions: NCI-H460, 48 h, read-out: LC50 (the source's name)
Summary of the method: (§1)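 NCI 60 human tumour cell line panel run to the NCI protocol. GI50, TGI and LC50 come from log concentration vs % growth inhibition curves for each cell line. Lines insensitive at the top concentration are reported with ">".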

HCT-116 = assay: Cytotoxicity against human HCT116 cells after 48 hrs by sulforhodamine B assay; format: functional; conditions: HCT-116, 48 h, read-out: LC50 (the source's name); summary of the method: as §1
HT-29 [2] = assay: Cytotoxicity against human HT-29 cells after 48 hrs by sulforhodamine B assay; format: functional; conditions: HT-29, 48 h, read-out: LC50 (the source's name); summary of the method: as §1
SF-539 = assay: Cytotoxicity against human SF539 cells after 48 hrs by sulforhodamine B assay; format: functional; conditions: SF-539, 48 h, read-out: LC50 (the source's name); summary of the method: as §1
LOX IMVI = assay: Cytotoxicity against human LOXIMVI cells after 48 hrs by sulforhodamine B assay; format: functional; conditions: read-out: LC50 (the source's name); summary of the method: as §1
MDA-MB-435 = assay: Cytotoxicity against human MDA-MB-435 cells after 48 hrs by sulforhodamine B assay; format: functional; conditions: MDA-MB-435, 48 h, read-out: LC50 (the source's name); summary of the method: as §1
SK-MEL-2 = assay: Cytotoxicity against human SK-MEL-2 cells after 48 hrs by sulforhodamine B assay; format: functional; conditions: SK-MEL-2, 48 h, read-out: LC50 (the source's name); summary of the method: as §1
OVCAR-3 [3] = assay: Cytotoxicity against human OVCAR3 cells after 48 hrs by sulforhodamine B assay; format: functional; conditions: OVCAR-3, 48 h, read-out: LC50 (the source's name); summary of the method: as §1
SK-OV-3 [4] = assay: Cytotoxicity against human SKOV3 cells after 48 hrs by sulforhodamine B assay; format: functional; conditions: SK-OV-3, 48 h, read-out: LC50 (the source's name); summary of the method: as §1
TK-10 = assay: Cytotoxicity against human TK10 cells after 48 hrs by sulforhodamine B assay; format: functional; conditions: TK-10, 48 h, read-out: LC50 (the source's name)
MDA-MB-231 = assay: Cytotoxicity against human MDA-MB-231 cells after 48 hrs by sulforhodamine B assay; format: functional; conditions: MDA-MB-231, 48 h, read-out: LC50 (the source's name); summary of the method: as §1
SK-OV-3 [5] = assay: Growth inhibition of human SKOV3 cells after 48 hrs by sulforhodamine B assay; format: functional; conditions: SK-OV-3, 48 h
Summary of the method: (§2)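 NCI 60-cell panel five-dose assay. GI50, TGI and LC50 are derived from log concentration versus % growth inhibition curves. Cell lines insensitive at the top concentration are given a ">" prefix.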

RXF 393 = assay: Growth inhibition of human RXF393 cells after 48 hrs by sulforhodamine B assay; format: functional; conditions: RXF 393, 48 h
Summary of the method: (§3)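 GI50, TGI and LC50 were derived from log concentration versus % growth inhibition curves for each cell line. GI50 is the concentration giving a 50% decrease in net cell growth. Insensitive lines are reported as greater than the highest concentration.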

UO-31 = assay: Growth inhibition of human UO31 cells after 48 hrs by sulforhodamine B assay; format: functional; conditions: UO-31, 48 h; summary of the method: as §2
PC-3 = assay: Growth inhibition of human PC3 cells after 48 hrs by sulforhodamine B assay; format: functional; conditions: PC-3, 48 h; summary of the method: as §3
MCF7 = assay: Growth inhibition of human MCF7 cells after 48 hrs by sulforhodamine B assay; format: functional; conditions: MCF7, 48 h; summary of the method: as §3
MDA-MB-468 = assay: Growth inhibition of human MDA-MB-468 cells after 48 hrs by sulforhodamine B assay; format: functional; conditions: MDA-MB-468, 48 h; summary of the method: as §3
CCRF-CEM = assay: Cytotoxicity against human CCRF-CEM cells after 48 hrs by sulforhodamine B assay; format: functional; conditions: read-out: LC50 (the source's name); summary of the method: as §1
EKVX = assay: Cytotoxicity against human EKVX cells after 48 hrs by sulforhodamine B assay; format: functional; conditions: read-out: LC50 (the source's name); summary of the method: as §1
HL-60(TB) = assay: Growth inhibition of human HL-60(TB) cells after 48 hrs by sulforhodamine B assay; format: functional; conditions: HL-60, 48 h
K562 = assay: Growth inhibition of human K562 cells after 48 hrs by sulforhodamine B assay; format: functional; conditions: K562, 48 h
Summary of the method: (§4)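 From log concentration versus % growth curves, GI50 (50% decrease in net growth), TGI (total growth inhibition) and LC50 (net 50% loss of initial cells) are derived for each line.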

SR = assay: Growth inhibition of human SR cells after 48 hrs by sulforhodamine B assay; format: functional; summary of the method: as §2
HOP-62 = assay: Growth inhibition of human HOP62 cells after 48 hrs by sulforhodamine B assay; format: functional; conditions: HOP-62, 48 h; summary of the method: as §4
NCI-H226 = assay: Growth inhibition of human NCI-H226 cells after 48 hrs by sulforhodamine B assay; format: functional; conditions: NCI-H226, 48 h; summary of the method: as §3
NCI-H322M = assay: Growth inhibition of human NCI-H322M cells after 48 hrs by sulforhodamine B assay; format: functional; summary of the method: as §3
NCI-H460 [6] = assay: Growth inhibition of human NCI-H460 cells after 48 hrs by sulforhodamine B assay; format: functional; conditions: NCI-H460, 48 h; summary of the method: as §3
HCC 2998 = assay: Growth inhibition of human HCC2998 cells after 48 hrs by sulforhodamine B assay; format: functional; conditions: HCC 2998, 48 h; summary of the method: as §4
HT-29 [7] = assay: Growth inhibition of human HT-29 cells after 48 hrs by sulforhodamine B assay; format: functional; conditions: HT-29, 48 h; summary of the method: as §4
KM12 = assay: Growth inhibition of human KM12 cells after 48 hrs by sulforhodamine B assay; format: functional; conditions: KM12, 48 h; summary of the method: as §4
SW-620 = assay: Growth inhibition of human SW620 cells after 48 hrs by sulforhodamine B assay; format: functional; conditions: SW-620, 48 h; summary of the method: as §2
M14 = assay: Growth inhibition of human M14 cells after 48 hrs by sulforhodamine B assay; format: functional; conditions: M14, 48 h; summary of the method: as §4
SK-MEL-28 = assay: Growth inhibition of human SK-MEL-28 cells after 48 hrs by sulforhodamine B assay; format: functional; conditions: SK-MEL-28, 48 h; summary of the method: as §3
UACC-257 = assay: Growth inhibition of human UACC257 cells after 48 hrs by sulforhodamine B assay; format: functional; conditions: UACC-257, 48 h; summary of the method: as §2
OVCAR-3 [8] = assay: Growth inhibition of human OVCAR3 cells after 48 hrs by sulforhodamine B assay; format: functional; conditions: OVCAR-3, 48 h; summary of the method: as §3
[9] = Antibacterial activity against Pseudomonas antimicrobica assessed as zone of inhibition at 5 uL and 32 degC after 36 hrs by disk diffusion method; format: functional, Burkholderia gladioli
Summary of the method: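 Disc diffusion on AC agar, each strain spread evenly over the medium; test compounds given as 1% (w/v) DMSO solutions. Plates covered and incubated 36 h at 32 °C, then the diameter of the zone of inhibited growth measured in mm. Tetracycline served as antibacterial reference.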

## CC(C)CCC[C@@H](C)[C@H]1CC[C@H]2C3=CC[C@@H]4C(=O)C=CC(=O)[C@@H]4[C@@H]3CC[C@]12C
NCI-H460 [1]
  CC50: > 100000 nM
HCT-116
  CC50: > 3910 nM
HT-29 [2]
  CC50: > 100000 nM
SF-539
  CC50: > 100000 nM
LOX IMVI
  CC50: > 4100 nM
MDA-MB-435
  CC50: > 100000 nM
SK-MEL-2
  CC50: > 100000 nM
OVCAR-3 [3]
  CC50: > 100000 nM
SK-OV-3 [4]
  CC50: > 100000 nM
TK-10
  CC50: > 100000 nM
MDA-MB-231
  CC50: > 100000 nM
SK-OV-3 [5]
  GI50: 688 nM
RXF 393
  GI50: 201 nM
  TGI: 995 nM
UO-31
  GI50: 72 nM
  TGI: 359 nM
PC-3
  GI50: 59 nM
  TGI: 1570 nM
MCF7
  GI50: 112 nM
  TGI: 757 nM
MDA-MB-468
  GI50: 215 nM
  TGI: 462 nM
CCRF-CEM
  CC50: > 100000 nM
EKVX
  CC50: > 100000 nM
HL-60(TB)
  GI50: 153 nM
K562
  GI50: 249 nM
  TGI: > 100000 nM
SR
  GI50: 207 nM
  TGI: > 100000 nM
HOP-62
  GI50: 630 nM
  TGI: > 100000 nM
NCI-H226
  GI50: 480 nM
NCI-H322M
  GI50: 305 nM
  TGI: 849 nM
NCI-H460 [6]
  GI50: 333 nM
  TGI: 5590 nM
HCC 2998
  GI50: 274 nM
  TGI: 855 nM
HT-29 [7]
  GI50: 839 nM
  TGI: > 100000 nM
KM12
  GI50: 338 nM
  TGI: > 100000 nM
SW-620
  GI50: 141 nM
M14
  GI50: 299 nM
SK-MEL-28
  GI50: 302 nM
UACC-257
  GI50: 230 nM
  TGI: 610 nM
OVCAR-3 [8]
  GI50: 502 nM
  TGI: > 100000 nM

## CC(C)CCC[C@@H](C)[C@H]1CC[C@H]2C3=CCn4c(=O)ccc(=O)n4[C@@H]3CC[C@]12C
NCI-H460 [1]
  CC50: 5730 nM
HCT-116
  CC50: 594 nM
HT-29 [2]
  CC50: 5510 nM
SF-539
  CC50: 5640 nM
LOX IMVI
  CC50: 3520 nM
MDA-MB-435
  CC50: 7680 nM
SK-MEL-2
  CC50: 3390 nM
OVCAR-3 [3]
  CC50: 4780 nM
SK-OV-3 [4]
  CC50: 5470 nM
TK-10
  CC50: 3600 nM
MDA-MB-231
  CC50: 6250 nM
SK-OV-3 [5]
  GI50: 1630 nM
  TGI: 2990 nM
RXF 393
  GI50: 952 nM
  TGI: 2300 nM
UO-31
  GI50: 237 nM
  TGI: 1150 nM
PC-3
  GI50: 243 nM
  TGI: 1110 nM
MCF7
  GI50: 285 nM
  TGI: 1240 nM
MDA-MB-468
  GI50: 628 nM
  TGI: 2560 nM
CCRF-CEM
  CC50: > 100000 nM
EKVX
  CC50: 7330 nM
[9]
  diameter of the inhibition zone (DIZ): 8 mm
HL-60(TB)
  GI50: 113 nM
  TGI: 490 nM
K562
  GI50: 309 nM
  TGI: 2020 nM
SR
  GI50: 137 nM
  TGI: 758 nM
HOP-62
  GI50: 1330 nM
  TGI: 2670 nM
NCI-H226
  GI50: 1270 nM
  TGI: 3260 nM
NCI-H322M
  GI50: 1450 nM
  TGI: 2910 nM
NCI-H460 [6]
  GI50: 739 nM
  TGI: 2250 nM
HCC 2998
  GI50: 431 nM
  TGI: 1640 nM
HT-29 [7]
  GI50: 616 nM
  TGI: 2070 nM
KM12
  GI50: 443 nM
  TGI: 1510 nM
SW-620
  GI50: 375 nM
  TGI: 1360 nM
M14
  GI50: 285 nM
  TGI: 1010 nM
SK-MEL-28
  GI50: 512 nM
  TGI: 1650 nM
UACC-257
  GI50: 433 nM
  TGI: 1550 nM
OVCAR-3 [8]
  GI50: 861 nM
  TGI: 2110 nM

## CC(C)CCC[C@@H](C)[C@H]1CC[C@H]2[C@@H]3CCN4C(=O)CCC(=O)N4[C@@H]3CC[C@]12C
[9]
  diameter of the inhibition zone (DIZ): 12 mm
